# From ChEMBL document CHEMBL1275451, “In vitro susceptibilities of invasive isolates of Candida species: rapid increase in rates of fluconazole susceptible-dose dependent Candida glabrata isolates” (2008)
# *1 amine or outer side, *2 acyl side, *3 side chain or, on linkers, in order; H or OH if unused. Where a SMILES comes first, the peptide text is derived from it. Bridges are numbered along the chain shown (N, C = ends). [ ]: non-standard residue; d: D form. The star is where a group is joined. hTyr(3S-OH,4S-OH,3'-OSO3H) = N[C@H](C(=O)O)[C@H](O)[C@@H](O)c1ccc(O)c(OS(=O)(=O)O)c1; pTerphenylCO(4''-OnC5H11) = CCCCCOc1ccc(-c2ccc(-c3ccc(C(=O)*)cc3)cc2)cc1; Orn(4R-OH,5R-OH) = O=C([C@H](C[C@@H](O)[C@@H](O)N[*:3])N[*:1])[*:2]; hTyr(3S-OH,4S-OH) = N[C@H](C(=O)O)[C@H](O)[C@@H](O)c1ccc(O)cc1; Pro(3S-OH,4S-Me) = C[C@H]1CN[C@H](C(=O)O)[C@H]1O; X1 = CCCCCOc1ccc(-c2cc(-c3ccc(C(=O)*)cc3)no2)cc1; Gln(3R-OH) = NC(=O)C[C@@H](O)[C@H](N)C(=O)O; Hyp = O=C(O)[C@@H]1C[C@@H](O)CN1
# What was measured:
# Type in all cases: functional
# [1] = tested on: Clavispora lusitaniae; experiment: Antifungal activity against Candida lusitaniae assessed as susceptible isolates after 48 hrs by CLSI method
# In short: (§1)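 Broth microdilution MICs were run on invasive clinical Candida isolates under CLSI M27-A2, with incubation at 35°C for 48 h before reading. Control strains were C. parapsilosis ATCC 22019 and C. krusei ATCC 6258. MICs were interpreted under the same guideline to place isolates as susceptible, susceptible-dose dependent or resistant, reported as percentage of isolates per category, with MIC range, MIC50 and MIC90.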
# [2] = tested on: Meyerozyma guilliermondii; experiment: Antifungal activity against Candida guilliermondii assessed as susceptible isolates after 48 hrs by CLSI method; in short: as §1
# [3] = tested on: Nakaseomyces glabratus; experiment: Antifungal activity against Candida glabrata assessed as susceptible isolates after 48 hrs by CLSI method; in short: as §1
# [4] = tested on: Pichia kudriavzevii; experiment: Antifungal activity against Candida krusei after 48 hrs by CLSI method
# In short: as §1, with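 “reading.” for “reading. Control strains were C. parapsilosis ATCC 22019 and C. krusei ATCC 6258.”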
# [5] = tested on: Candida albicans; experiment: Antifungal activity against Candida albicans after 48 hrs by CLSI method
# [6] = tested on: Candida albicans; experiment: Antifungal activity against Candida albicans assessed as susceptible isolates after 48 hrs by CLSI method; in short: as §1
# [7] = tested on: Candida tropicalis; experiment: Antifungal activity against Candida tropicalis after 48 hrs by CLSI method; in short: as §1
# [8] = tested on: Clavispora lusitaniae; experiment: Antifungal activity against Candida lusitaniae after 48 hrs by CLSI method
# [9] = tested on: Candida tropicalis; experiment: Antifungal activity against Candida tropicalis assessed as susceptible isolates after 48 hrs by CLSI method; in short: as §1
# [10] = tested on: Pichia kudriavzevii; experiment: Antifungal activity against Candida krusei assessed as susceptible isolates after 48 hrs by CLSI method; in short: as §1
# [11] = tested on: Nakaseomyces glabratus; experiment: Antifungal activity against Candida glabrata after 48 hrs by CLSI method
# [12] = tested on: Candida parapsilosis; experiment: Antifungal activity against Candida parapsilosis assessed as susceptible isolates after 48 hrs by CLSI method; in short: as §1
# [13] = tested on: Candida parapsilosis; experiment: Antifungal activity against Candida parapsilosis assessed as susceptible dose-dependent isolates after 48 hrs by CLSI method; in short: as §1
# [14] = tested on: Candida tropicalis; experiment: Antifungal activity against Candida tropicalis assessed as susceptible dose-dependent isolates after 48 hrs by CLSI method; in short: as §1
# [15] = tested on: Meyerozyma guilliermondii; experiment: Antifungal activity against Candida guilliermondii after 48 hrs by CLSI method
# [16] = tested on: Meyerozyma guilliermondii; experiment: Antifungal activity against Candida guilliermondii assessed as susceptible dose-dependent isolates after 48 hrs by CLSI method; in short: as §1
# [17] = tested on: Nakaseomyces glabratus; experiment: Antifungal activity against Candida glabrata assessed as susceptible dose-dependent isolates after 48 hrs by CLSI method; in short: as §1
# [18] = tested on: Pichia kudriavzevii; experiment: Antifungal activity against Candida krusei assessed as susceptible dose-dependent isolates after 48 hrs by CLSI method; in short: as §1
# [19] = tested on: Candida albicans; experiment: Antifungal activity against Candida albicans assessed as resistant isolates after 48 hrs by CLSI method; in short: as §1
# [20] = tested on: Candida albicans; experiment: Antifungal activity against Candida albicans assessed as susceptible dose-dependent isolates after 48 hrs by CLSI method; in short: as §1
# [21] = tested on: Clavispora lusitaniae; experiment: Antifungal activity against Candida lusitaniae assessed as susceptible dose-dependent isolates after 48 hrs by CLSI method; in short: as §1
# [22] = tested on: Candida tropicalis; experiment: Antifungal activity against Candida tropicalis assessed as resistant isolates after 48 hrs by CLSI method; in short: as §1
# [23] = tested on: Pichia kudriavzevii; experiment: Antifungal activity against Candida krusei assessed as resistant isolates after 48 hrs by CLSI method; in short: as §1
# [24] = tested on: Candida parapsilosis; experiment: Antifungal activity against Candida parapsilosis after 48 hrs by CLSI method; conditions: Lodderomyces parapsilosis; in short: as §1
# [25] = tested on: Candida parapsilosis; experiment: Antifungal activity against Candida parapsilosis assessed as resistant isolates after 48 hrs by CLSI method; in short: as §1
# [26] = tested on: Nakaseomyces glabratus; experiment: Antifungal activity against Candida glabrata assessed as resistant isolates after 48 hrs by CLSI method; in short: as §1
# [27] = tested on: Meyerozyma guilliermondii; experiment: Antifungal activity against Candida guilliermondii assessed as resistant isolates after 48 hrs by CLSI method; in short: as §1
# [28] = tested on: Clavispora lusitaniae; experiment: Antifungal activity against Candida lusitaniae assessed as resistant isolates after 48 hrs by CLSI method; in short: as §1
Structure (SMILES),Activity [1] [%],Activity [2] [%],Activity [3] [%],MIC50 [4] [µg/mL],MIC90 [4] [µg/mL],MIC [5] [µg/mL],MIC50 [5] [µg/mL],MIC90 [5] [µg/mL],Activity [6] [%],MIC50 [7] [µg/mL],MIC90 [7] [µg/mL],MIC50 [8] [µg/mL],MIC90 [8] [µg/mL],Activity [9] [%],MIC50 [11] [µg/mL],MIC90 [11] [µg/mL],MIC50 [15] [µg/mL],MIC90 [15] [µg/mL],MIC50 [24] [µg/mL],MIC90 [24] [µg/mL],further results
C[C@@H]1[C@H](O)[C@@H](C)/C=C/C=C/C=C/C=C/C=C/C=C/C=C/[C@H](O[C@@H]2O[C@H](C)[C@@H](O)[C@H](N)[C@@H]2O)C[C@@H]2O[C@](O)(C[C@@H](O)C[C@@H](O)[C@H](O)CC[C@@H](O)C[C@@H](O)CC(=O)O[C@H]1C)C[C@H](O)[C@H]2C(=O)O [AMPHOTERICIN B],100,97,47,2,2,1,1,1,100,0.5,1,1,1,98,2,2,–,–,–,–,MIC [7]: 0.5 µg/mL; Activity [10]: 5%; Activity [12]: 98%
CCC(C)n1ncn(-c2ccc(N3CCN(c4ccc(OCC5COC(Cn6cncn6)(c6ccc(Cl)cc6Cl)O5)cc4)CC3)cc2)c1=O (stereo not given) [ITRACONAZOLE],100,6,0,0.5,0.5,–,0.03,0.03,98,0.12,0.25,0.06,0.06,65,1,1,0.5,0.5,0.06,0.25,Activity [13]: 22%; Activity [14]: 35%; Activity [16]: 88%; Activity [17]: 37%; Activity [18]: 90%; Activity [19]: 0%; Activity [20]: 2%; Activity [21]: 0%; Activity [22]: 0%; Activity [23]: 10%; Activity [10]: 0%; Activity [25]: 0%; Activity [12]: 78%; Activity [26]: 63%
CC[C@@H]([C@H](C)O)n1ncn(-c2ccc(N3CCN(c4ccc(OC[C@@H]5CO[C@@](Cn6cncn6)(c6ccc(F)cc6F)C5)cc4)CC3)cc2)c1=O [POSACONAZOLE],–,–,–,0.25,0.25,0.015,0.015,0.03,–,0.06,0.25,0.03,0.03,–,0.5,0.5,0.12,0.25,0.03,0.06,MIC [24]: 0.03 µg/mL
CC[C@H](C)C[C@H](C)CCCCCCCCC(=O)N[C@H]1C[C@@H](O)[C@@H](NCCN)NC(=O)[C@@H]2[C@@H](O)CCN2C(=O)[C@H]([C@H](O)CCN)NC(=O)[C@H]([C@H](O)[C@@H](O)c2ccc(O)cc2)NC(=O)[C@@H]2C[C@@H](O)CN2C(=O)[C@H]([C@@H](C)O)NC1=O [CASPOFUNGIN],–,–,–,1,1,–,0.25,0.25,–,0.25,0.5,2,2,–,0.25,0.25,2,2,1,2,–
C[C@@H](c1ncncc1F)[C@](O)(Cn1cncn1)c1ccc(F)cc1F [VORICONAZOLE],100,97,94,0.5,0.5,0.015,0.015,0.03,100,0.12,0.12,0.015,0.015,100,0.5,1,0.06,0.12,0.03,0.06,Activity [27]: 0%; Activity [28]: 0%; Activity [13]: 0%; Activity [14]: 0%; Activity [16]: 3%; Activity [17]: 2%; Activity [18]: 3%; Activity [19]: 0%; Activity [20]: 0%; Activity [21]: 0%; MIC [8]: 0.015 µg/mL; Activity [22]: 0%; Activity [23]: 3%; Activity [10]: 95%; Activity [25]: 0%; Activity [12]: 100%; Activity [26]: 4%
"CCCCCOc1ccc(-c2ccc(-c3ccc(C(=O)N[C@H]4C[C@@H](O)[C@@H](O)NC(=O)[C@@H]5[C@@H](O)[C@@H](C)CN5C(=O)[C@H]([C@@H](C)O)NC(=O)[C@H]([C@H](O)[C@@H](O)c5ccc(O)cc5)NC(=O)[C@@H]5C[C@@H](O)CN5C(=O)[C@H]([C@@H](C)O)NC4=O)cc3)cc2)cc1 [ANIDULAFUNGIN] ({pTerphenylCO(4''-OnC5H11)}-[Orn(4R-OH,5R-OH)]T[Hyp][hTyr(3S-OH,4S-OH)]T[Pro(3S-OH,4S-Me)]; lactam 1-C)",–,–,–,0.12,0.25,0.015,0.015,0.015,–,0.03,0.06,0.06,0.12,–,0.03,0.03,1,2,1,2,–
"CCCCCOc1ccc(-c2cc(-c3ccc(C(=O)N[C@H]4C[C@@H](O)[C@@H](O)NC(=O)[C@@H]5[C@@H](O)[C@@H](C)CN5C(=O)[C@H]([C@H](O)CC(N)=O)NC(=O)[C@H]([C@H](O)[C@@H](O)c5ccc(O)c(OS(=O)(=O)O)c5)NC(=O)[C@@H]5C[C@@H](O)CN5C(=O)[C@H]([C@@H](C)O)NC4=O)cc3)no2)cc1 [MICAFUNGIN] (X1-[Orn(4R-OH,5R-OH)]T[Hyp][hTyr(3S-OH,4S-OH,3'-OSO3H)][Gln(3R-OH)][Pro(3S-OH,4S-Me)]; lactam 1-C)",–,–,–,0.25,0.5,0.007,0.007,0.015,–,0.06,0.12,0.25,0.25,–,0.06,0.06,1,1,2,2,MIC [4]: 0.25 µg/mL; MIC [7]: 0.06 µg/mL
OC(Cn1cncn1)(Cn1cncn1)c1ccc(F)cc1F [FLUCONAZOLE],100,88,22,32,64,0.12,0.12,0.25,100,1,2,0.25,0.5,100,16,32,–,–,1,2,Activity [27]: 3%; Activity [28]: 0%; Activity [13]: 2%; Activity [14]: 0%; Activity [16]: 9%; Activity [17]: 73%; Activity [18]: 63%; Activity [19]: 0%; Activity [20]: 0%; Activity [21]: 0%; Activity [22]: 0%; Activity [23]: 38%; Activity [10]: 0%; Activity [25]: 0%; Activity [12]: 98%; Activity [26]: 6%
